Assay results as given in ChEMBL document CHEMBL4359903, “1,2,4-Oxadiazole derivatives targeting EGFR and c-Met degradation in TKI resistant NSCLC” (Eur J Med Chem, 2019).
Active and inactive are the calls of the source. No cut-off for these calls is given here.

Columns and labels:
[1] = tested on: Epidermal growth factor receptor (Homo sapiens), P00533 [L858R,T790M]; experiment: Induction of EGFR L858R/T790M double mutant degradation in human NCI-H1975 cells assessed as reduction in EGFR expression at 0.2 to 0.6 uM incubated for 48 hrs by Western blot analysis; format: cell-based
Outline: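 After 48 h treatment, cells were scraped and lysed in 1% SDS, 50 mM Tris-HCl pH 8.0, 10 mM EDTA with protease and phosphatase inhibitors. Lysates sonicated, protein measured by BCA, equal amounts run on SDS-PAGE and blotted to nitrocellulose. Primary antibodies (EGFR, c-Met, S473-Akt, Akt, GAPDH) used at 1:1000 overnight at 4 °C, HRP secondaries at 1:5000, ECL detection.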

[2] = target: Hepatocyte growth factor receptor (Homo sapiens) (UniProt P08581); experiment: Effect on c-Met degradation in human NCI-H1975 cells harboring EGFR L858R/T790M double assessed as reduction in c-Met expression at 0.2 to 0.6 uM incubated for 48 hrs by RT-PCR analysis; format: cell-based
Outline: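 Total RNA extracted with TRIzol from H1975 and A549 cells treated at 0.2–0.6 µM. EGFR and c-Met mRNA assessed by RT-PCR.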

Hepatocyte growth factor receptor (Homo sapiens), sequence (P08581 whole entry): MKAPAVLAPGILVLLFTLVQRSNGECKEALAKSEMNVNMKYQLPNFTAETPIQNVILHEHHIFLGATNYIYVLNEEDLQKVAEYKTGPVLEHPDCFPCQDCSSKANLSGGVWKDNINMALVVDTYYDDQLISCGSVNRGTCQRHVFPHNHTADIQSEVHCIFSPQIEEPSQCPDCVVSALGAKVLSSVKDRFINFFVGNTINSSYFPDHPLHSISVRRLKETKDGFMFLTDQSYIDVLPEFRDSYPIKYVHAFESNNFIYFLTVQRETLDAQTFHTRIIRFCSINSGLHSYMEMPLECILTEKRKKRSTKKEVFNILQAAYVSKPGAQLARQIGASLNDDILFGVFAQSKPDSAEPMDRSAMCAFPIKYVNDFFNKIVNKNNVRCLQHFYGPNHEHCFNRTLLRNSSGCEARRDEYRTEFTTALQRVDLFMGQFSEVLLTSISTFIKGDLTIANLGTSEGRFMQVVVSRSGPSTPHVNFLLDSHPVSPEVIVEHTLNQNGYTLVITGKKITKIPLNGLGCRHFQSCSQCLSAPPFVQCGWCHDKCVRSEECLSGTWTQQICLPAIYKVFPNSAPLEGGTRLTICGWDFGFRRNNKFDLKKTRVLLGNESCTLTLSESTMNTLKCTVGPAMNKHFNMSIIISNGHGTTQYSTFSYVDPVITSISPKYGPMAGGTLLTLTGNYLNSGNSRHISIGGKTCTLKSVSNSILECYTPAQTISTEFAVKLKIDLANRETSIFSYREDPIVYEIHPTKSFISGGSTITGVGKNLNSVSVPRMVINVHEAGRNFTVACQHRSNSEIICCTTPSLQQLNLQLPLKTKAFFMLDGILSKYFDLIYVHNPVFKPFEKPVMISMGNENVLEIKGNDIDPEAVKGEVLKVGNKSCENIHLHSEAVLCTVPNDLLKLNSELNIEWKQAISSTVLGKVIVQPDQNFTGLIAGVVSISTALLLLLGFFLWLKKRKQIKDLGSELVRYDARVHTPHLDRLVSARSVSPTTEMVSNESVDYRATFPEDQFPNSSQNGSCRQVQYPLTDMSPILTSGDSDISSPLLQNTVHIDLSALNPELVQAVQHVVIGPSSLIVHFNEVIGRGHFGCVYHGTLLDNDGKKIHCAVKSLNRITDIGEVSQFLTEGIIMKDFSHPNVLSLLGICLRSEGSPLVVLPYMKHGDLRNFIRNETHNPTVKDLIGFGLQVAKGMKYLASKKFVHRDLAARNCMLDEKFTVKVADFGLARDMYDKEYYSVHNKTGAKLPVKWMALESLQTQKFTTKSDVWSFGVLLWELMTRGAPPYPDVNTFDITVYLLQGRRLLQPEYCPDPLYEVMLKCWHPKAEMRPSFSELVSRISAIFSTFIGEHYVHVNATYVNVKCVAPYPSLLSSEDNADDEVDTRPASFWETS

O=C(Nc1cccc(-c2nc(-c3ccc(NC(=O)c4cccnc4)cc3Cl)no2)c1)Nc1ccc(NC(=O)C2CC2)c(C(F)(F)F)c1
Activity [1]: Active | Activity [2]: inactive
